Most compounds without a hit are left out; they make up all but 3.8% or so of the library.
KCNK3 inh: human KCNK3 channel inhibition, primary screen | O14649 | CHO-KCNK3 thallium flux, FluxOR fluorescence; stronger effect = lower value | B-score at 10 µM | 340,000 compounds, 0.84% hits | AID 602410;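 active = B-score under library mean minus 4 SD, starting fluorescence ratio at most library mean plus 5 SD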;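 note: more negative B-score means stronger inhibition of thallium flux through KCNK3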
KCNQ1 block: human KCNQ1 channel inhibition; P51787; 310,000 compounds, 1.3% hits; B-score at 10 µM; CHO-K1 KCNQ1, FluxOR thallium flux fluorescence; stronger effect = higher value;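 active = compounds whose thallium flux B-score, printed positive for inhibition, exceeds three library SD while starting fluorescence stays within three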;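 note: channel opened by potassium depolarization with thallium stimulus after 20 min compound exposure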
Kir21 block: inhibitors of mouse Kir2.1 inward-rectifier potassium channel | HEK293-Kir2.1, FluxOR thallium flux fluorescence; stronger effect = lower value | P35561 | AID 1672 | B-score at 10 µM | 310,000 compounds, 0.85% hits;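 active = fluorescence ratio B-score at or below minus 3 SD of library scores, with starting-brightness B-score within 2 SD, cut at about -4.2 in these data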;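 note: channel flux triggered by added potassium and thallium sulfate stimulus; B-score of peak minus minimum fluorescence over baseline after thallium stimulus; more negative B-score means stronger Kir2.1 block with less thallium influx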
Target sequence (P35561 whole entry, looked up): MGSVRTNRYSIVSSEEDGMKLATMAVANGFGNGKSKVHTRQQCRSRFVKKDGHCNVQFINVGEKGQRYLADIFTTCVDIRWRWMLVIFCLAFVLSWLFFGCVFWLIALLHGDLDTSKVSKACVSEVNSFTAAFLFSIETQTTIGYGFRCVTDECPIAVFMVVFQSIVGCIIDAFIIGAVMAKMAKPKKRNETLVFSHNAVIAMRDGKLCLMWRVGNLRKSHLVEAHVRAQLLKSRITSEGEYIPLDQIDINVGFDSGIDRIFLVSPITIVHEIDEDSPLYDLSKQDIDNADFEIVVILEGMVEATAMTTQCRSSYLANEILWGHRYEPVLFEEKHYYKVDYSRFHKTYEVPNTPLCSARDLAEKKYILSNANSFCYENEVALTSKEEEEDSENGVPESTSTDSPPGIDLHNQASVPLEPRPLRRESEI
KCNK9 inh: blocks the human KCNK9 two-pore domain potassium channel; Q9NPC2; HEK293 KCNK9, FluxOR thallium flux fluorescence; stronger effect = lower value; B-score at 10 µM; 310,000 compounds, 1.2% hits;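 active = ratio B-score over 3 SD below the library mean, with starting fluorescence within 5 SD of its mean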;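 note: negative B-score means less thallium flux so channel inhibition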
KCNQ1 act: potentiates or activates the human KCNQ1 potassium channel. B-score at 10 µM. CHO-K1 KCNQ1, thallium flux FluxOR fluorescence; stronger effect = higher value. P51787. 310,000 compounds, 0.35% hits;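 active = fluorescence ratio B-score, a plate-corrected score, at least three library SD, with initial intensity B-score within 5 SD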
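System: CHO-K1 cells stably expressing KCNQ1 / Medium: assay buffer for compound exposure, DMSO matched across wells / Reagent: thallium- and potassium-containing depolarizing buffer / Compound: one concentration, matched DMSO / Incubation: 20 min compound pretreatment at room temperature / Measured by: kinetic FluxOR fluorescence, 10 s baseline plus 110 s post-stimulus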
hERG protect: compounds protecting human hERG from proarrhythmic drug block. Q12809. CHO-hERG, FluxOR thallium flux, dofetilide IC70 present. activation (rescue from dofetilide block), less the hit threshold, % at 10 µM. 310,000 compounds, 0.51% hits;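 active = activation above the mean of controls blocked by dofetilide plus 5 SD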;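 note: thallium influx through hERG after potassium depolarization seen as dye fluorescence rise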
Starred values were filed as active, the others as inactive; i = inactive; x = no result given.

SMILES	KCNK3 inh	KCNQ1 block	Kir21 block	KCNK9 inh	KCNQ1 act	hERG protect
CCOc1ccc(NC(=O)c2ccc(NS(=O)(=O)c3cccs3)cc2)cc1	i	i	1.3	i	i	-10
CN1CCS/C1=C\C=C1/SC(=S)N(CC(=O)O)C1=O	i	11*	-12	i	i	-30
O=C(CSc1ncnc2scc(-c3ccc(Cl)cc3)c12)NCc1ccc2c(c1)OCO2	-9.9*	i	0.86	i	i	-6
C=CCOc1cccc(C(=O)Nc2ncn[nH]2)c1	i	i	-1.5	i	i	-13
Cc1oc(C)c2c(=O)ccc3c(c12)OC(N)=C(C#N)C3c1ccccc1Cl (configuration not stated)	i	6*	-2.1	i	i	-14
CCCCCCOc1ccc(NC(=O)CC2C(=O)N(CC)C(=S)N2Cc2ccco2)cc1 (configuration not stated)	i	9*	2	i	i	-24
Cn1c(-c2c(N)n(C3CCCC3)c3nc4ccccc4nc23)nc2ccccc21	-11*	i	2.9	i	i	-14
COc1ccc(CN(C)C(=O)c2ccc3c(=O)n4c(nc3c2)CCC4)c(OC)c1	i	i	0.05	i	i	-8
CN(CC1CCCN(CCc2ccc(Cl)cc2)C1)C(=O)c1ccco1 (configuration not stated)	i	i	0.06	i	i	-7
OC(COc1ccccc1)CN1CCC(Cc2ccccc2)CC1 (configuration not stated)	i	i	1.5	i	i	-6
CCc1nc(C)cn1S(=O)(=O)c1cc(C)c(OC)cc1C	i	i	-5.2*	i	i	-3
COC(=O)c1sccc1NC(=O)C12CC3CC(CC(C3)C1)C2	i	i	1.7	i	i	-4
Cn1c(=O)c(Nc2ccc(Cl)cc2)c2c3c(cccc31)C(=O)c1ccccc1-2	x	9*	-7.1	i	i	-8
CCCn1ncc([C@@H]2C[C@H]3CN(Cc4cccc(Cl)c4)C(=O)[C@]34CCCN24)c1C	i	i	0.01	i	i	-11
COc1ccc(NC(=O)CCNS(=O)(=O)c2ccccc2F)cc1S(N)(=O)=O	i	i	-0.03	i	i	-5
CCOCCCNC(=O)C(c1ccc(Cl)cc1)N1CCC2(CC1)OCCO2 (configuration not stated)	i	i	-0.14	i	i	8.6*
CC1(C)CC2CC(C)(CN2/C=N/c2sc3c(c2C#N)CC(C)(C)NC3(C)C)C1 (configuration not stated)	i	i	0.39	i	i	-10
CN(C)C(=O)[C@H]1C[C@H]1[C@@H](O)[C@H](CO)NC(=O)[C@H](COCc1ccccc1)NC(=O)OC(C)(C)C	i	i	-1.1	i	i	-7
O=[N+]([O-])c1cc(Br)c(O)c(/C=N/Nc2nnnn2-c2cccc3ccccc23)c1	i	7*	-1.7	i	i	-36
COc1ccc(C2=NN(C(=O)CN3CCCCC3)C(c3ccc(C)cc3)C2)cc1 (configuration not stated)	i	6*	-1.6	i	i	-10
CCOc1ccccc1OCCN1CCCC1	i	i	-1.3	i	i	-1
Cc1ccc(CC(=O)NCC(O)c2ccccc2)cc1 (configuration not stated)	i	i	-0.12	i	i	-3
CC1CCN(CCOCCOc2ccc(Br)cc2Cl)CC1	i	i	-7.6*	i	i	-16
CCCn1cc(SCC(=O)NCc2ccc3c(c2)OCO3)c2ccccc21	i	i	0.47	i	i	-11
COC(=O)c1nc(NC(=S)NC(=O)c2cccs2)sc1C	i	i	1.2	i	i	-4
SMILES	KCNK3 inh	KCNQ1 block	Kir21 block	KCNK9 inh	KCNQ1 act	hERG protect
CN(C)c1ccc(C(CNC(=O)c2cccs2)N(C)C)cc1 (configuration not stated)	i	i	-1.6	i	i	-8
Cc1csc2c(N3CCCCC3)ncnc12	i	i	0.44	i	i	8.6*
COc1ccc2cc(C(=O)NCc3ccccc3)c(=Nc3ccc(C(=O)O)cc3)oc2c1	i	i	0.78	i	i	6.8*
CC(NC(=O)/C(C#N)=C/c1ccc([N+](=O)[O-])o1)c1ccccc1 (configuration not stated)	i	i	-7.7*	i	i	-10
COc1ccc(NC(=O)c2sc(SCc3ccccc3)nc2N)cc1	i	i	-1.3	i	i	3
Cc1cccc(CSCCNC(=O)CSCc2ccc([N+](=O)[O-])cc2)c1	i	i	-0.89	i	i	-3
Cc1ccc(S(=O)(=O)NC(C(=O)Oc2ccc3c(C(F)(F)F)cc(=O)oc3c2)c2ccccc2)cc1 (configuration not stated)	i	6*	-3.4	i	i	-12
CN(Cc1ccc(F)cc1)C(=O)c1sccc1-c1ccccc1	i	i	-7.8*	i	i	-16
O=C(Nc1ccccc1Sc1ccccc1)C1CCCO1 (configuration not stated)	i	i	-4.8*	i	i	-5
CCc1nc2nc(C)c(NS(=O)(=O)c3ccc(C)c(C)c3)c(=O)n2[nH]1	i	i	-0.48	i	i	-6
COc1ccc(-n2cccc2/C=C/[N+](=O)[O-])cc1	i	i	-4.8*	i	i	-9
O=C(CCC(=O)Nc1ccc(Cl)cc1)N/N=C/c1ccc2c(c1)OCO2	i	6*	-0.21	i	i	-5
COC(=O)c1ccc(-c2noc(CN(C)Cc3ccncc3C)n2)cc1	i	i	0.05	i	i	-26
Cc1ccc(C)c(OCCC(=O)OCC(=O)Nc2cc(S(=O)(=O)N3CCCCC3)ccc2C)c1	-10*	x	x	x	x	x
CC(=O)c1cn(Cc2ccccc2)c(=O)[nH]c1=O	i	i	-0.65	i	i	-4
Cc1cccnc1NC(=O)c1ccc(C(=O)c2ccccc2)cc1	i	i	-1.5	i	i	-13
COc1ccc(Cl)cc1S(=O)(=O)Nc1ccc2c(c1)n(C)c(=O)n2C	i	i	-0.66	i	i	-9
COc1cccc(-c2cc(C(=O)O)[nH]n2)c1	i	i	0	i	i	-7
Cc1cc(Br)ccc1NC(=O)c1ccc(-n2cncn2)c([N+](=O)[O-])c1	i	i	-0.8	i	i	-10
CCC(c1nnnn1CCc1ccccc1)N(Cc1ccco1)Cc1cc2c(C)ccc(C)c2[nH]c1=O (configuration not stated)	i	i	-6.5e-16	-7.3*	i	-9
COC(=O)c1cc(=O)n(Cc2ccc(F)cc2)c(=Nc2ccccc2)s1	i	6*	-0.49	i	i	-8
CC(C)OC(=O)/C(=C/c1ccc2c(c1)c1ccccc1n2C)NC(=O)c1ccccc1	i	i	0.35	-7.6*	i	-4
O=C(NC1CCCC1)c1cccnc1N1CCCCCC1	i	i	0.48	i	i	5.0*
CCC(=O)N1N=C(c2cccs2)CC1c1ccc(C)cc1 (configuration not stated)	i	i	0.8	i	i	5.1*

Assay outcomes (PubChem)
